Test results from the array DNA melting data of Ke et al. (doi:10.1101/2024.01.08.574731).

Key:
[1] = melting temperature; fluorescence melt of hairpins on a sequencing array, two-state fit, raised by 9.35 °C to match UV melts; conditions: sodium 0.088 M
Summary of the method: (§1)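 Hairpins were imaged by Cy3 fluorescence on a sequenced MiSeq flow cell with annealed Cy3 and quencher oligos, in 50 mM Na-HEPES pH 8.0, 25 mM NaCl, in 2.5 °C steps up to 60 °C. Bootstrapped two-state fits of normalised signals gave melting temperature and folding enthalpy. Four replicates were combined by inverse variance, and fitted temperatures were raised by 9.35 °C to match UV melts.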

[2] = folding enthalpy; higher = less favourable; fluorescence melt of hairpins on a sequencing array, two-state fit; conditions: sodium 0.088 M
Summary of the method: as §1

Row | Sequence | Tm [1] [°C] | folding enthalpy [2] [kcal/mol]
1 | GTGTCTGGAAACAGGTAC ((..(((....)))..)) | 30.1 | -11.4
2 | GTGTGACGAAAGTCGCAC (((.(((....))).))) | 65.9 | -42.5
3 | GTGTGAGGAAACTCACGC (.(((((....))))).) | 53.3 | -35.9
4 | GTGTGAGGAAACTCATAC ((.((((....)))).)) | 44.9 | -36.5
5 | GTGTGAGGAAACTCATGC (..((((....))))..) | 36.8 | -23.5
6 | GTGTGAGGAAACTCGCAC (((.(((....))).))) | 54.3 | -47
7 | GTGTGCGAAAGCAAACAC ((((((....)))..))) | 51.7 | -24.1
8 | GTGTGCGAAAGCAGACAC ((((((....)))..))) | 53.2 | -19.1
9 | GTGTGCGAAAGCATCAC ((((((....))).))) | 54 | -21.9
10 | GTGTGCGGAAACGCATGC (..((((....))))..) | 49.6 | -15.9
11 | GTGTGGGAAACCACAC ((((((....)))))) | 63.4 | -39.2
12 | GTGTGGGGAAACCCACAC (((((((....))))))) | 69 | -32.3
13 | GTGTGGGGAAACCCACGC (.(((((....))))).) | 58.8 | -14.2
14 | GTGTGGGGAAACCCATGC (..((((....))))..) | 43.1 | -21.5
15 | GTGTGGGGAAACCCGCAC (((.(((....))).))) | 59.7 | -35.3
16 | GTGTGTCGAAAGACCCAC (((.(((....))).))) | 49.4 | -29
17 | GTGTGTGGAAACACATGC (..((((....))))..) | 49.6 | -18.8
18 | GTGTGTGGAAACATGCAC (((..((....))..))) | 43.3 | -27.4
19 | GTGTGTTCGAAAGAACAC (((..(((....)))))) | 64.2 | -15.7
20 | GTGTTACCGAAAGGTCAC (((..(((....)))))) | 43.6 | -23.6
21 | GTGTTAGGAAACCAACAC (((((.(....).))))) | 40 | -28.9
22 | GTGTTAGGAAACTAACAC (((((((....))))))) | 57.8 | -42.1
23 | GTGTTCCGAAAGGAGCAC (((.(((....))).))) | 59.3 | -41.8

Row | Sequence | Tm [1] [°C] | folding enthalpy [2] [kcal/mol]
24 | GTGTTCGAAAGAAACAC ((((((....))).))) | 47.1 | -28.1
25 | GTGTTCGAAAGAACGCAC ((((((....)))..))) | 48.4 | -12.4
26 | GTGTTCGAAAGAAGCAC ((((((....))).))) | 37.4 | -21.8
27 | GTGTTCGGAAACAAACAC (((((.(....).))))) | 37.8 | -29.7
28 | GTGTTGGAAACAACAC ((((((....)))))) | 56.8 | -35
29 | GTGTTGGGAAACTAGCAC (((.(.(....).).))) | 31.8 | -15.6
30 | GTGTTGGGAAACTGACAC ((((..(....)..)))) | 39.3 | -27.6
31 | GTGTTTGCGAAAGCACAC (((..(((....)))))) | 45.9 | -20.2
32 | GTGTTTGGAAACAAACAC (((((((....))))))) | 59.6 | -47.9
33 | GTTAAACGAAAGTTGAAC (((.(((....))).))) | 41.7 | -26
34 | GTTAACCCGAAAGGGAAC (((..(((....)))))) | 25.9 | -12.2
35 | GTTAACCGAAAGGTGAAC (((.(((....))).))) | 48.9 | -27.7
36 | GTTAACGAAAGTTATAAC ((((((....)))..))) | 26.4 | -13.3
37 | GTTAACGAAAGTTGAAAC ((((((....)))..))) | 24.9 | -11.1
38 | GTTAACGGAAACGTTAAC (((((((....))))))) | 56.9 | -42.3
39 | GTTAAGCCGAAAGGCAAC (((..(((....)))))) | 32.9 | -10.5
40 | GTTAAGCGAAAGCTAAAC (((.(((....))).))) | 41.5 | -19.9
41 | GTTAAGGGAAACCCTAAC ((((.((....)).)))) | 30.3 | -14.2
42 | GTTAATGGAAACATTGAC ((.((((....)))).)) | 37.3 | -26.1
43 | GTTACAGGAAACTGCAAC (((.(((....))).))) | 35.8 | -23.4
44 | GTTACCCCGAAAGGGAAC (((..(((....)))))) | 32.9 | -16.5
45 | GTTACCCGAAAGGGAAC (((.(((....)))))) | 43.7 | -17.1
46 | GTTACCGAAAGGTAAC ((((((....)))))) | 66.4 | -34.6

Row | Sequence | Tm [1] [°C] | folding enthalpy [2] [kcal/mol]
47 | GTTACCGAAAGGTAGAAC ((((((....)))..))) | 29.3 | -10.1
48 | GTTACCGAAAGGTCTAAC ((((((....)))..))) | 29.2 | -9.14
49 | GTTACCGAAAGGTGTAAC ((((((....)))..))) | 32.2 | -14.9
50 | GTTACGGGAAACCGCAAC (((.(((....))).))) | 41.7 | -26
51 | GTTACTGAAAAGTAAC ((((((....)))))) | 49.4 | -33.8
52 | GTTACTGGAAACAGTAAC (((((((....))))))) | 54.1 | -60.8
53 | GTTAGACGAAAGTCCAAC (((.(((....))).))) | 38 | -17.3
54 | GTTAGAGAAATCTAAC ((((((....)))))) | 38.4 | -27.9
55 | GTTAGAGGAAACTCTAGC (.(((((....))))).) | 34.5 | -23.1
56 | GTTAGCCGAAAGGCGAAC (((.(((....))).))) | 57.6 | -20.5
57 | GTTAGCGAAAGCTAAAC ((((((....))).))) | 46.5 | -13.7
58 | GTTAGCGAAAGCTATAAC ((((((....)))..))) | 31.4 | -12.7
59 | GTTAGCGAAAGCTCAAC ((((((....))).))) | 32.7 | -11.8
60 | GTTAGCGAAAGCTGGAAC ((((((....)))..))) | 27 | -8.68
61 | GTTAGCGAAAGCTGTAAC ((((((....)))..))) | 31.6 | -9.81
62 | GTTAGCGGAAACACTAAC (((((.(....).))))) | 36.6 | -30.3
63 | GTTAGCGGAAACGCCAAC (((.(((....))).))) | 37.4 | -17.3
64 | GTTAGTCGAAAGACGAAC (((.(((....))).))) | 49 | -25.6
65 | GTTAGTGGAAACGCTAAC (((((.(....).))))) | 45.3 | -31.8
66 | GTTAGTGGAAACGTTAAC ((((..(....)..)))) | 27.6 | -10.1
67 | GTTATACCGAAAGGTAAC (((..(((....)))))) | 32.8 | -10.4
68 | GTTATACGAAAGTAGAAC (((.(((....))).))) | 45.1 | -29.9
